Assay results published in ChEMBL document CHEMBL1671727, “Expression, purification, and characterization of Aspergillus fumigatus sterol 14-alpha demethylase (CYP51) isoenzymes A and B” (Antimicrob Agents Chemother, 2010).
The source made the active and inactive calls. The calls are words filed in the database; no cut-off is given here.

What was measured:
[1] = molecular target: T1, 14-alpha sterol demethylase (Neosartorya fumigata (Aspergillus fumigatus)) (UniProt Q96W81); experiment: Binding affinity to 1 uM recombinant Aspergillus fumigatus AF293 sterol 14-alpha demethylase isoenzyme B from Escherichia coli membrane suspension assessed as spectral dissociation constant
T1 sequence (whole entry): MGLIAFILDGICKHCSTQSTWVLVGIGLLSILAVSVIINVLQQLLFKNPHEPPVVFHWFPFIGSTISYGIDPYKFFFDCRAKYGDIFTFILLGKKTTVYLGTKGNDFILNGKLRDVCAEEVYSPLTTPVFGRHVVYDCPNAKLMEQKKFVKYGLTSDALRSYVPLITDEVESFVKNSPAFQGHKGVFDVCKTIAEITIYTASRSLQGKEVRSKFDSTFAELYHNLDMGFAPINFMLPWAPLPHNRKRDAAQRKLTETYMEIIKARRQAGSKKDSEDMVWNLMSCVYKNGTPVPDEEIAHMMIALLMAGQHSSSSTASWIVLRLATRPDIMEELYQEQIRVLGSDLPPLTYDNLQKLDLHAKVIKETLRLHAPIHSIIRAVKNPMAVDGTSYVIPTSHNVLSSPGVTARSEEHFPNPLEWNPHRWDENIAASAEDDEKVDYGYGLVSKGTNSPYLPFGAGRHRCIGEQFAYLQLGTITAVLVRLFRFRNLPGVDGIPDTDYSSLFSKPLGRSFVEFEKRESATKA

[2] = molecular target: T1, 14-alpha sterol demethylase (Neosartorya fumigata (Aspergillus fumigatus)); experiment: Binding affinity to Aspergillus fumigatus AF293 sterol 14-alpha demethylase isoenzyme B expressed in Escherichia coli assessed as generation of type I difference spectrum at 4.8 uM
[3] = molecular target: T1, 14-alpha sterol demethylase (Neosartorya fumigata (Aspergillus fumigatus)); experiment: Binding affinity to Aspergillus fumigatus AF293 sterol 14-alpha demethylase isoenzyme B expressed in Escherichia coli assessed as spectral dissociation constant
Procedure, shortened: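 His-tagged CYP51 (Af293 sequence, codon-optimised, E. coli-expressed), cholate-solubilised and Ni-NTA purified, at 1 μM in 0.1 M Tris-HCl pH 8.1 with 25% glycerol. Azole (0.05 mg/ml DMSO stock) titrated in split 4.5 mm cuvettes, with DMSO added to the reference. Difference spectra were read at 500–350 nm. Peak-to-trough change was plotted against concentration. Kd came from Morrison (tight binding), Michaelis-Menten or Hill fits.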

Q: With `C=C(CC[C@@H](C)[C@H]1CC[C@@]2(C)C3=C(CC[C@]12C)[C@@]1(C)CC[C@H](C)C(C)(C)C1CC3)C(C)C` (stereo not given in full) as the compound, how does the Ks [1] read?
A: 4.1 µM

Q: What about the Activity [2] of the same compound?
A: Active

Q: What about the Ks [3] of the same compound?
A: 22.6 µM

Q: Which Ks [1] does the source give for `CC(C)=CCC[C@@H](C)[C@H]1CC[C@@]2(C)C3=C(CC[C@]12C)[C@@]1(C)CC[C@H](O)C(C)(C)[C@@H]1CC3` here?
A: 3.1 µM

Q: And the Ks [3]?
A: 8.6 µM
